# The list is not random: actives were taken first. Their share in the collection is about 0.58%.
# PvdQ acylase: P. aeruginosa PvdQ acylase inhibitors, primary screen, biochemical, fluorescence, plate reader and imaging, single point. purified PvdQ acylase. hit rate 0.063% among 340,000. PvdQ acylase [Pseudomonas aeruginosa LESB58]. inhibition, % at 10 µM; in the data active = inhibition above about 30%, passing the limit was not always enough;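 note: 0% = vehicle neutral wells and 100% = reference inhibitor wells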
# ERp5 inh: inhibitors of ERp5-driven insulin aggregation, primary screen, biochemical, turbidity, absorbance 650 nm, single point. Protein disulfide-isomerase A6 (Homo sapiens), Q15084. 90 min. inhibition, % at 9.99 µM. hit rate 0.05% among 350,000. AID 651711, 2012;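 active = mean replicate inhibition above about 25%, with every replicate also reaching it, limit read from the data, passing the limit was not always enough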
# miR122 inh: miR-122 Renilla sensor signal increase in Huh7, primary screen, miR-122 inhibitor project, cell-based, single point, plate reader; activation (reporter increase), % at 12.5 µM; hit rate 0.3% among 340,000; Huh7 miR-122 Renilla luciferase sensor, 48 h; neutral wells = 0, positive control = 100;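 active = mean replicate activation score at least 90 and every replicate individually at or above 90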;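 note: higher luciferase means less miR-122 activity so hits act as miR-122 inhibitors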
# Cneo AK release: Cryptococcus neoformans cell lysis inducers, primary screen, AK release luminescence, single concentration; C. neoformans lysis, adenylate kinase release luminescence, 4 h; normalised: neutral wells 0, clomiphene wells 100; lysis activity, % at 15 µM; hit rate 0.2% among 360,000; AID 651654, 2012;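 active = mean lysis activity across replicates of at least 80%, whatever share of replicates individually reach that level; inactive = mean lysis activity below 80%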
#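 Material – Cryptococcus neoformans yeast cells · Quantity – 5 × 10^6 yeast cells/mL · Buffer or medium – YPD medium · Compound – single dose · Timing – 4 h static compound exposure, 37 °C, read 1 h post-reagent · Signal – adenylate kinase release luminescence · Read-out basis – lysis from increased AK signal · Benchmarks – Clomiphene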
# PglD DTNB: C. jejuni PglD acetyltransferase inhibitors, primary screen, biochemical, DTNB colorimetric, single point; purified PglD enzyme, DTNB colorimetric CoA detection; inhibition, % at 12.5 µM; hit rate 0.098% among 360,000; UDP-N-acetylbacillosamine N-acetyltransferase PglD (Campylobacter jejuni); AID 602405, 2012; in the data active = inhibition above about 16%, passing the limit was not always enough
# PDI turbidity: inhibitors of human PDI, primary screen, biochemical, turbidity, single point, plate reader; Protein disulfide-isomerase (Homo sapiens), P07237; PDI insulin aggregation turbidity, A650, 90 min; inhibition, % at 10 µM; hit rate 0.052% among 350,000; AID 588391, 2011;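 active = mean inhibition across replicates of 30% or more, whatever share of single replicates reach that level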
# Target sequence (P07237 whole entry, looked up): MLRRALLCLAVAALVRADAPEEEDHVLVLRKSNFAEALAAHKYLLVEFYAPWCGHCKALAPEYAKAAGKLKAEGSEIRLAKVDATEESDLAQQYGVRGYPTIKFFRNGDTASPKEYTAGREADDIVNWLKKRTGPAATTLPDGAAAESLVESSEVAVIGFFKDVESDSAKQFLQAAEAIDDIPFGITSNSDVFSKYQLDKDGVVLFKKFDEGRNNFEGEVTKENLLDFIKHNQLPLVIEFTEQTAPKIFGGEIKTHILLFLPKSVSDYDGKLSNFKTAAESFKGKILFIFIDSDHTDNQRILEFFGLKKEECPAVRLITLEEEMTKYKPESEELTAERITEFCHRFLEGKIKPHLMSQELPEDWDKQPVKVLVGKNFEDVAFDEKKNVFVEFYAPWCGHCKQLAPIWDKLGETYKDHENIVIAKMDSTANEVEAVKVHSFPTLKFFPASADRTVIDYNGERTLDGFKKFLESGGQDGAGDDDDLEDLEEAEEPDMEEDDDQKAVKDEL
# * hit, by the source's call; · = no result shown; [ ] = another dose, or the depositor's remark.
SMILES,PvdQ acylase,ERp5 inh,miR122 inh,Cneo AK release,PglD DTNB,PDI turbidity
CCN(CC)S(=O)(=O)c1cc(C(=O)Nc2ccncc2)ccc1Cl,-9,·,3,0,5,3
CCCN(C)C[C@@H]1Oc2cc(-c3ccc(F)cc3)ccc2S(=O)(=O)N([C@@H](C)CO)C[C@@H]1C,·,32*,1[16.7 µM],-2,-1,·
CCCN(C)C[C@H]1OCCCC[C@@H](C)Oc2ccc(NC(=O)Nc3ccc(OC)cc3)cc2C(=O)N([C@H](C)CO)C[C@@H]1C,·,-3,-2[16.7 µM],1,-1,·
C/C=C/c1ccc([C@@H]2[C@@H](CNC(=O)c3ccccc3)N(C(C)=O)[C@H]2CO)cc1,·,·,-7[16.7 µM],81*,6,·
COc1cc(OC)c2c(-c3cccc(-c4ccc(O)cc4)c3)cc(=O)oc2c1,5,-6,99*,-5,3,-16
O=c1c(O[C@H]2O[C@@H](CO)[C@H](O)[C@@H](O)[C@@H]2O)c(-c2ccc(O)cc2)oc2cc(O)cc(O)c12,-15,4,-7,-1,0,63*
COCCNC(=O)C[C@@H]1C[C@H]2c3cc(NC(=O)C4CCC4)ccc3O[C@H]2[C@@H](CO)O1,·,-5,14[16.7 µM],84*,1,·
COC(=O)C1=C(C)N(Cc2ccccc2)C(=S)N[C@H]1c1cccc(F)c1,7,-4,·,180*,-3,3
O=C(Cc1ccccn1)NCC[C@H]1CC[C@@H](NC(=O)Nc2ccccc2)[C@H](CO)O1,·,0,·,-4,-3,·
C[C@@H]1CN([C@@H](C)CO)C(=O)c2cc(/C=C/c3ccccc3)cnc2O[C@@H]1CN(C)S(C)(=O)=O,·,-4,9[16.7 µM],83*,3,·
O=C(Nc1ccccc1)c1ccc(Br)c(S(=O)(=O)Nc2cccnc2)c1,-4,·,·,·,·,11
CC(C)CC#Cc1ccc2c(c1)O[C@@H](CN(C)C(=O)c1ccccn1)[C@@H](C)CN([C@@H](C)CO)S2(=O)=O,·,45*,7[16.7 µM],-3,-1,·
CC(C)c1ccc(NS(=O)(=O)c2ccc(-n3cccn3)cc2)cc1,-7,0,21,2,-5,3
O=C(N[C@H]1C=C[C@@H](CC(=O)N2CCCCC2)O[C@H]1CO)c1ccc2c(c1)OCO2,·,-3,·,-4,16*,·
CCOC(=O)NCc1ccc2[nH]c(C)cc2c1,9,-3,-4,136*,-5,·
COc1ccc(-n2cc(CNCCc3nc(C)cc(C)n3)c(-c3ccccc3Cl)n2)cc1,-10,6,-6,94*,-2,0
C[C@]12CC[C@@H]3c4ccc(O)cc4C(=O)C[C@H]3[C@@H]1CC[C@@H]2O,-11,4,-6,-4,7,39*
COc1ccc(S(=O)(=O)N(C)C[C@@H]2Oc3ccc(NC(=O)C4CC4)cc3C(=O)N([C@@H](C)CO)C[C@H]2C)cc1,·,2,6[16.7 µM],60,13,·
CO[C@@H](CN(C)S(=O)(=O)c1cn(C)cn1)[C@H](C)CN(C(=O)Nc1ccc(F)cc1)[C@@H](C)CO,·,-1,·,9,-4,·
O=C(COc1ccc(S(=O)(=O)NC2CCCCC2)cc1)Nc1ccc2c(c1)OCCO2,-4,1,101*,-2,-1,·
COc1ccc(CCNC(=O)COC(=O)Cn2cnc3ccccc3c2=O)cc1,1,5,186*,3,-4,4
CCOC(=O)CSc1nnc([C@H](Cc2ccccc2)NC(=O)OC(C)(C)C)o1,-4,·,12,4,-5,-5
Cc1ccc(S(=O)(=O)Nc2ccc(C(=O)Nc3cc(C)on3)cc2)cc1,3,·,115*,-2,2,5
COc1cc(S(=O)(=O)NCc2ccccc2)ccc1Br,-15,·,·,·,·,-1
O=C(CSc1ncnc2c1cnn2-c1ccc(Cl)cc1)NCc1ccc2c(c1)OCO2,-13,·,-1,600*,1,-5
SMILES,PvdQ acylase,ERp5 inh,miR122 inh,Cneo AK release,PglD DTNB,PDI turbidity
CSC[C@H](NC(=O)COc1cc2c(c3oc(=O)c(C)c(C)c13)CCC(C)(C)O2)C(=O)O,10,2,8,1,-5,-19
O=C(NC1CC1)c1cc(Cl)ccc1[N+](=O)[O-],9,·,4,-3,3,0
Cc1cc(C)cc(NS(=O)(=O)c2ccc3c(c2)C(C)(C)C(=O)N3C)c1,1,0,107*,3,2,·
O=C(NCCc1ccccc1)[C@H]1[C@H](CO)[C@H]2Cn3c(cccc3=O)[C@@H]1N2C(=O)C1CCC1,·,2,11[16.7 µM],105*,4,·
CCCNC(=O)Nc1ccc2c(c1)C(=O)N(C)C[C@H](OC)[C@H](C)CN(C(=O)CC)[C@@H](C)CO2,·,·,16[16.7 µM],0,3,·
CCOC(=O)c1ccc(N2Cc3ccccc3C2)cc1O,63*,9,-1,-2,2,0
O=C(Nc1ccccc1)N1CCCCN2[C@H](CO)[C@@H](c3ccc(C#CC4CC4)cc3)[C@@H]2C1,·,-6,17[16.7 µM],100*,-2,·
O=c1c2c(O)cc(O)cc2oc2c(O)ccc(O[C@H]3O[C@@H](CO)[C@H](O)[C@@H](O)[C@@H]3O)c12,-4,0,·,-5,0,2
C/C=C/c1ccc([C@H]2[C@@H](CO)N(C(=O)CC)[C@@H]2CNC(=O)C2CC2)cc1,·,3,-6[16.7 µM],91*,2,·
CCC(=O)Nc1ccc2c(c1)C(=O)N(C)[C@H]1CC[C@H](CC(=O)NCC3CC3)O[C@H]1CO2,·,60*,8[16.7 µM],-3,0,·
C[C@H](CO)N1C[C@H](C)[C@@H](CN(C)C(=O)NC2CCCCC2)Oc2ccc(NS(=O)(=O)c3ccc(Cl)cc3)cc2CC1=O,·,-1,0[16.7 µM],0,4,·
COc1ccccc1NC(=O)N[C@H]1CC[C@H](CCNS(=O)(=O)c2ccc(C)cc2)O[C@H]1CO,·,1,·,·,·,·
C#CCOn1c(-n2nc(C)cc2C)nc2ccccc2c1=O,-12,-1,4,-7,1,-1
CC(C)NC(=O)Nc1ccc2c(c1)C(=O)N([C@H](C)CO)C[C@@H](C)[C@H](CN(C)S(=O)(=O)c1ccc(Cl)cc1)OCCCC[C@@H](C)O2,·,-1,-6[16.7 µM],0,2,·

# Compound activity from PubChem.
